Experimental data reported in ChEMBL document CHEMBL2375244 (J Med Chem, 2013).
Activity calls are given as the source filed them. No cut-off for these calls is given here.

Experiments:
[1] = target: CDK9/Cyclin K (Homo sapiens) (UniProt P50750+O75909); test: Inhibition of human CDK9/Cyclin K at 0.1 uM incubated for 15 mins prior to substrate addition measured after 90 mins by P33-radiolabeled assay relative to control; type: protein-complex assay
In short: (§1)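 Kinome profiling (339-kinase panel) by a contract lab using a P33-radiolabel assay. Each kinase was tested at a single compound concentration of 0.1 μM, in duplicate, with ATP at 10 μM.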

[2] = target: T1, Glycogen synthase kinase-3 beta (Homo sapiens, UniProt P49841); test: Inhibition of GSK3beta (unknown origin)-mediated phosphorylation of peptide substrate incubated for 15 mins prior to substrate addition measured after 90 mins by P33-radiolabeled assay
Target sequence in this assay (P49841 whole entry): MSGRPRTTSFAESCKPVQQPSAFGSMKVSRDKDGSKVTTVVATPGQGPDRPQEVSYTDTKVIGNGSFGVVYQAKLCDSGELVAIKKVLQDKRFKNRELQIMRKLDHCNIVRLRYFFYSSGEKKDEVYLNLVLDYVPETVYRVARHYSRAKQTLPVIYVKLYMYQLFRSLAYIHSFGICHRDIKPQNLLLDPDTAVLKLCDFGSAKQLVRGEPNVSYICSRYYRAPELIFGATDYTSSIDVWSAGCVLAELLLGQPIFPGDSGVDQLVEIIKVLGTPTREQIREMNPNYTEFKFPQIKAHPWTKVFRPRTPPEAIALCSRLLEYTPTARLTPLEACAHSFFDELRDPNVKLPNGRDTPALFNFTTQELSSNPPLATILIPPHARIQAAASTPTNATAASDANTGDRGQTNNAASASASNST

[3] = target: Cyclin-dependent kinase 2 (Homo sapiens) (UniProt P24941); test: Inhibition of CDK2-mediated Rb phosphorylation at Ser 807/811 in human NCI-H929 cells at […] after 24 hrs by immunoblotting analysis; type: cell-based
[4] = target: CDK1/Cyclin E (Homo sapiens) (UniProt P06493+P24864); test: Inhibition of human CDK1/Cyclin E at 0.1 uM incubated for 15 mins prior to substrate addition measured after 90 mins by P33-radiolabeled assay relative to control; type: protein-complex assay
[5] = target: Cyclin-dependent kinase 4/cyclin D1 (Homo sapiens) (UniProt P11802+P24385); test: Inhibition of human CDK4/Cyclin D1 at 0.1 uM incubated for 15 mins prior to substrate addition measured after 90 mins by P33-radiolabeled assay relative to control; type: protein-complex assay
[6] = target: CDK2/Cyclin A2 (Homo sapiens) (UniProt P24941+P20248); test: Inhibition of human CDK2/Cyclin A at 0.1 uM incubated for 15 mins prior to substrate addition measured after 90 mins by P33-radiolabeled assay relative to control; type: protein-complex assay
CDK9/Cyclin K = CDK9/Cyclin K (Homo sapiens, UniProt P50750); test: Inhibition of CDK9/Cyclin K (unknown origin)-mediated phosphorylation of peptide substrate incubated for 15 mins prior to substrate addition measured after 90 mins by P33-radiolabeled assay; type: protein-complex assay
In short: (§2)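 Radiometric (P33) kinase assay run by a contract lab on CDK–cyclin complexes. Inhibitor tested in duplicate at 0.05 nM to 1000 nM with ATP at 10 μM. […] For the in-house assays, IC50 was obtained by Hill-equation fitting.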

[7] = target: Dual specificity tyrosine-phosphorylation-regulated kinase 1A (Homo sapiens) (UniProt Q13627); test: Inhibition of human DYRK1A at 0.1 uM incubated for 15 mins prior to substrate addition measured after 90 mins by P33-radiolabeled assay relative to control
[8] = target: Dual specificity protein kinase CLK1 (Homo sapiens) (UniProt P49759); test: Inhibition of human CLK1 at 0.1 uM incubated for 15 mins prior to substrate addition measured after 90 mins by P33-radiolabeled assay relative to control
[9] = target: Cyclin-dependent kinase 5/CDK5 activator 1 (Homo sapiens, UniProt Q00535); test: Inhibition of CDK5/P25 (unknown origin)-mediated phosphorylation of peptide substrate incubated for 15 mins prior to substrate addition measured after 90 mins by P33-radiolabeled assay; type: protein-complex assay
CDK6/cyclin D1 = CDK6/cyclin D1 (Homo sapiens, UniProt Q00534); test: Inhibition of CDK6/Cyclin D1 (unknown origin)-mediated phosphorylation of peptide substrate incubated for 15 mins prior to substrate addition measured after 90 mins by P33-radiolabeled assay; type: protein-complex assay
[10] = target: CDK6/cyclin D3 (Homo sapiens) (UniProt P30281+Q00534); test: Inhibition of human CDK6/Cyclin D3 at 0.1 uM incubated for 15 mins prior to substrate addition measured after 90 mins by P33-radiolabeled assay relative to control; type: protein-complex assay
[11] = target: T2, Cyclin-dependent kinase 5/CDK5 activator 1 (Homo sapiens) (UniProt Q00535+Q15078); test: Inhibition of human CDK5/P25 at 0.1 uM incubated for 15 mins prior to substrate addition measured after 90 mins by P33-radiolabeled assay relative to control; type: protein-complex assay
[12] = target: CDK9/cyclin T1 (Homo sapiens) (UniProt O60563+P50750); test: Inhibition of human CDK9/CyclinT1 at 0.1 uM incubated for 15 mins prior to substrate addition measured after 90 mins by P33-radiolabeled assay relative to control; type: protein-complex assay; in short: as §1
[13] = Cytotoxicity against mouse TM4 cells after 72 hrs by MTT assay; type: functional, cell-based; details: TM4, 72 h
In short: (§3)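 Cells kept in RPMI or DMEM with 10% FBS at 37 °C, 5% CO₂ and allowed to attach overnight; 72 h with increasing inhibitor concentrations; then 1 mg/mL MTT for 3 h, DMSO solubilisation, OD read at 540 nm. Testis lines had culture conditions adapted to them. Dose-response in triplicate, 9 concentrations between 0.02 and 100 μM, averaged.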

MDA-MB-231 = test: Cytotoxicity against human MDA-MB-231 cells after 72 hrs by resazurin/resorufin-based fluorescence assay; type: functional, cell-based; details: MDA-MB-231, 72 h
CDK2/Cyclin A2 [14] = target: T3, CDK2/Cyclin A2 (Homo sapiens, UniProt P24941); test: Inhibition of human CDK2/Cyclin A2 using PKTPKKAKKL as substrate by P33-radiolabeled assay; type: protein-complex assay; in short: as §2
[15] = Cytotoxicity against mouse GC-1 cells after 72 hrs by MTT assay; type: functional, cell-based; details: GC-1, 72 h; in short: as §3
CDK2/Cyclin A2 [16] = target: T3, CDK2/Cyclin A2; test: Inhibition of human CDK2/Cyclin A2 using PKTPKKAKKL as substrate by fluorescence assay; type: protein-complex assay
[17] = target: T2, Cyclin-dependent kinase 5/CDK5 activator 1 (Homo sapiens); test: Inhibition of human CDK5/P35 at 0.1 uM incubated for 15 mins prior to substrate addition measured after 90 mins by P33-radiolabeled assay relative to control; type: protein-complex assay
[18] = target: Cyclin-dependent kinase 1/cyclin B1 (Homo sapiens) (UniProt P06493+P14635); test: Inhibition of human CDK1/Cyclin B at 0.1 uM incubated for 15 mins prior to substrate addition measured after 90 mins by P33-radiolabeled assay relative to control; type: protein-complex assay
[19] = Cytotoxicity against human MDA-MB-436 cells after 72 hrs by resazurin/resorufin-based fluorescence assay; type: functional, cell-based; details: MDA-MB-436, 72 h
[20] = Cytotoxicity against human NCI-H929 cells after 72 hrs by resazurin/resorufin-based fluorescence assay; type: functional, cell-based; details: NCI-H929, 72 h
U-266 = test: Cytotoxicity against human U266 cells after 72 hrs by resazurin/resorufin-based fluorescence assay; type: functional, cell-based; details: U-266, 72 h
[21] = target: T1, Glycogen synthase kinase-3 beta; test: Inhibition of human GSK3beta at 0.1 uM incubated for 15 mins prior to substrate addition measured after 90 mins by P33-radiolabeled assay relative to control
Target sequence in this assay (P49841 whole entry, looked up): as the sequence (P49841 whole entry) above

SK-UT-1 = test: Cytotoxicity against human SK-UT-1 cells after 72 hrs by resazurin/resorufin-based fluorescence assay; type: functional, cell-based; details: SK-UT-1, 72 h
HOS-TE85 = test: Cytotoxicity against human MNNG-HOS cells after 72 hrs by resazurin/resorufin-based fluorescence assay; type: functional, cell-based; details: HOS-TE85, 72 h
CDK3/Cyclin E = CDK3/Cyclin E (Homo sapiens, UniProt Q00526); test: Inhibition of CDK3/Cyclin E (unknown origin)-mediated phosphorylation of peptide substrate incubated for 15 mins prior to substrate addition measured after 90 mins by P33-radiolabeled assay; type: protein-complex assay
CDK2/Cyclin A1 = CDK2/Cyclin A1 (Homo sapiens, UniProt P24941); test: Inhibition of CDK2/Cyclin A1 (unknown origin)-mediated phosphorylation of peptide substrate incubated for 15 mins prior to substrate addition measured after 90 mins by P33-radiolabeled assay; type: protein-complex assay

T2 sequence (Q00535 whole entry): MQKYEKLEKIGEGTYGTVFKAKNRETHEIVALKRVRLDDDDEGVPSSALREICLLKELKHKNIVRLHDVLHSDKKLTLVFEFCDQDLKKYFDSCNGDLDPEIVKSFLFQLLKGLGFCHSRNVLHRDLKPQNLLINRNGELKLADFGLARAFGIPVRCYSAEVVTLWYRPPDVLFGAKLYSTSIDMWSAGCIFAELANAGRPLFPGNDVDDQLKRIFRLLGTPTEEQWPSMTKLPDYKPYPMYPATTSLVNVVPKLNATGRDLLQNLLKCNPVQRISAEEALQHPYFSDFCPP
T2 sequence (Q15078 99-307 partner limits assumed): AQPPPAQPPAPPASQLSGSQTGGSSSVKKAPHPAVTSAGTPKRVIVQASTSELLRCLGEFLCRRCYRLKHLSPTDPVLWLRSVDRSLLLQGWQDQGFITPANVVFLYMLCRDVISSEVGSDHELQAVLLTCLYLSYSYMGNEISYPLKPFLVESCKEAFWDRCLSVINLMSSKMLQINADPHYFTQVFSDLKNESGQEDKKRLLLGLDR
CDK3/Cyclin E, sequence (P24864 whole entry): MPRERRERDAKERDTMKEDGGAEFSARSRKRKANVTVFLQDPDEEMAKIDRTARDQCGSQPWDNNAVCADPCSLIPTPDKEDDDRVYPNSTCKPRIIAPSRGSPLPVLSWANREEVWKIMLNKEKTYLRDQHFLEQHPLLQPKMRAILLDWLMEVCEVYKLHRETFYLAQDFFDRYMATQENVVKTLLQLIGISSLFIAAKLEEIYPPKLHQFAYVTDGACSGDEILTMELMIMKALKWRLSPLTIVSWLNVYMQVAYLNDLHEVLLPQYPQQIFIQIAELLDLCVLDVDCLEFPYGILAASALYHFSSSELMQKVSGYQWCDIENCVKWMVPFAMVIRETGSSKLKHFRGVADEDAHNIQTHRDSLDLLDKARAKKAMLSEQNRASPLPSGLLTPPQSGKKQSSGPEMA
CDK3/Cyclin E, sequence (Q00526 whole entry): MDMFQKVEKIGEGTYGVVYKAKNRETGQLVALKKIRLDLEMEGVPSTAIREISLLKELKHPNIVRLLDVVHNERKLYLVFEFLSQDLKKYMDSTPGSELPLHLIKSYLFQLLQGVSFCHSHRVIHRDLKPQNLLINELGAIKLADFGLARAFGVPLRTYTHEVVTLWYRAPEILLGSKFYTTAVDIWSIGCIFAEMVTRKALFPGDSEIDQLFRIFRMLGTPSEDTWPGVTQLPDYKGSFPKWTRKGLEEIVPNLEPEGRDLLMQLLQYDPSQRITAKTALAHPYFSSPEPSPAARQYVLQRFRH
Dual specificity protein kinase CLK1 (Homo sapiens), sequence (P49759 whole entry, looked up): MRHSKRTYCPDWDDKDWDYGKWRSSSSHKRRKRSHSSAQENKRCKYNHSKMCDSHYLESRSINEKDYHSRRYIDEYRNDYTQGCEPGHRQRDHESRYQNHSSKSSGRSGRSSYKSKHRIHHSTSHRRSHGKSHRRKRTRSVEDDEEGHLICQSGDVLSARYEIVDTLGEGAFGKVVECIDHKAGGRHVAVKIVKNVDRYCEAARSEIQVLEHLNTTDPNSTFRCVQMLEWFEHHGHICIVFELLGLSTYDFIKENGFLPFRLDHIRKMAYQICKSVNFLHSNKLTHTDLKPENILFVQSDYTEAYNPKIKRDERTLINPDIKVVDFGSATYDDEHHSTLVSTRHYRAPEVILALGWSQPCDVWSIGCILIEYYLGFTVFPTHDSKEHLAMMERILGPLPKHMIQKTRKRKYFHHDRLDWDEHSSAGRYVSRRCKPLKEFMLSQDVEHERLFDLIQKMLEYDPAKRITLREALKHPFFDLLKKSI
CDK9/Cyclin K, sequence (P50750 whole entry): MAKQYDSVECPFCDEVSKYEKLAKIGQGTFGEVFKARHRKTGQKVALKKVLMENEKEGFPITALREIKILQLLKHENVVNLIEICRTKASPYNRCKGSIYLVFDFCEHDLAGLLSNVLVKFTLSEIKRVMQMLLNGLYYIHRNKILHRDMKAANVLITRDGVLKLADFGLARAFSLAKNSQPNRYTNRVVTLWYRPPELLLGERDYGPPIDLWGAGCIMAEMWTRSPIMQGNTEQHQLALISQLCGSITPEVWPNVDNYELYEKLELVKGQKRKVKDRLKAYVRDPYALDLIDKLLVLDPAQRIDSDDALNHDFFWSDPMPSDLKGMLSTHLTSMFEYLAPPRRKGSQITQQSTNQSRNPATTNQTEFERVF
CDK9/Cyclin K, sequence (O75909 whole entry, further chain): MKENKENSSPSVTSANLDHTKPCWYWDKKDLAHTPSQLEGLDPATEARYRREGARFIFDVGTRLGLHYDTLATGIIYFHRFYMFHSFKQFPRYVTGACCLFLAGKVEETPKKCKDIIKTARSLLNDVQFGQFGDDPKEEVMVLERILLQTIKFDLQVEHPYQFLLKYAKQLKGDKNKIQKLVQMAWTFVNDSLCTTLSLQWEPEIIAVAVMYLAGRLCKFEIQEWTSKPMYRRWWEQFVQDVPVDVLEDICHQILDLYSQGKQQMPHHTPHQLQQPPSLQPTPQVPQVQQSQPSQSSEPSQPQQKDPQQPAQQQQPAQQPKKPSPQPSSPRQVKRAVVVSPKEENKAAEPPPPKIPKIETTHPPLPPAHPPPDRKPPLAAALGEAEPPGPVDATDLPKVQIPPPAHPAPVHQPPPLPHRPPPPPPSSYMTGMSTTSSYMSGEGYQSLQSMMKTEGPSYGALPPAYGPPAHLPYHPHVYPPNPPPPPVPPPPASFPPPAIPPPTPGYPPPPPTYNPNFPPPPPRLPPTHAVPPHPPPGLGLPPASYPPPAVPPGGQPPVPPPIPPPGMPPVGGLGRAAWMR
CDK6/cyclin D1, sequence (P24385 whole entry): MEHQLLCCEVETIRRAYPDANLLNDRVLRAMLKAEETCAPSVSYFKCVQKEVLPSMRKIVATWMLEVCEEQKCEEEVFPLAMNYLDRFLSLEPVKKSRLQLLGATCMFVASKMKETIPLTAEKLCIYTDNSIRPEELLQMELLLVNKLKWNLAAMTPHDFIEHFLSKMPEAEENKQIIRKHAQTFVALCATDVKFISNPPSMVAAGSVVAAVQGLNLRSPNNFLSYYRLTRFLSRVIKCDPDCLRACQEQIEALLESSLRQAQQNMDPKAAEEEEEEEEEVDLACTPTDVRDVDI
CDK6/cyclin D1, sequence (Q00534 whole entry): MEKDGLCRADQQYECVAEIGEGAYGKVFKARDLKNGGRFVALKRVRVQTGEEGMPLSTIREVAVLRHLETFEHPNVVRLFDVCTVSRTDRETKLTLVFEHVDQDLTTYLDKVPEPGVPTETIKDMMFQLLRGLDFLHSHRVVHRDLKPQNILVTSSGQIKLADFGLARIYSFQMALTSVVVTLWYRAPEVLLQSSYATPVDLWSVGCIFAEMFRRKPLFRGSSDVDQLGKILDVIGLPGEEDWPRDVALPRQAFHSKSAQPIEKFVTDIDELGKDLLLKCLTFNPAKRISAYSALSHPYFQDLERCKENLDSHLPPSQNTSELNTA
Cyclin-dependent kinase 1/cyclin B1 (Homo sapiens), sequence (P06493 whole entry, looked up): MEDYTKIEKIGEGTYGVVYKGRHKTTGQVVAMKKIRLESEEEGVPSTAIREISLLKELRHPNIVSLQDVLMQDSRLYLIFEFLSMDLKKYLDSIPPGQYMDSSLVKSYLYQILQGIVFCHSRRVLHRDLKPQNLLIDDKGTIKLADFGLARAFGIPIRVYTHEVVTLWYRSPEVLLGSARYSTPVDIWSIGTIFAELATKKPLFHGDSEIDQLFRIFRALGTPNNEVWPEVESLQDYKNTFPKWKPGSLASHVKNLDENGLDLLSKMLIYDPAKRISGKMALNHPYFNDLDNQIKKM
Cyclin-dependent kinase 1/cyclin B1 (Homo sapiens), sequence (P14635 whole entry, looked up): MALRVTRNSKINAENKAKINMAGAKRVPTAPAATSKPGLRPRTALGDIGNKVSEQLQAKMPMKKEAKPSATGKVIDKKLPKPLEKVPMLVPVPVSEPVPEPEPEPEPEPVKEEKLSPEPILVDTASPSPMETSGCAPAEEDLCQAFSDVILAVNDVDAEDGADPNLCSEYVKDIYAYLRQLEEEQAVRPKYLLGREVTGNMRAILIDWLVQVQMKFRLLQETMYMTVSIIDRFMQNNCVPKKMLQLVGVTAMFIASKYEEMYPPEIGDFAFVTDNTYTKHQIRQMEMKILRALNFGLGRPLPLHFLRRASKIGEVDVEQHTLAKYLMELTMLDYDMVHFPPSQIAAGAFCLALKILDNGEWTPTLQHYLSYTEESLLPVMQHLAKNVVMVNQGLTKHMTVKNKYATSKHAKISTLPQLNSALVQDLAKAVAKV
CDK1/Cyclin E (Homo sapiens), sequence (P06493 whole entry, looked up): as the sequence (P06493 whole entry, looked up) above
CDK1/Cyclin E (Homo sapiens), sequence (P24864 whole entry, looked up): as the sequence (P24864 whole entry) above

## Nc1nc(Nc2ccc(S(N)(=O)=O)cc2)sc1C(=O)c1ccccc1[N+](=O)[O-]
[1]
  inhibition: 80%
[2]
  IC50: 107 nM
[3]
  inhibition: Active
[4]
  inhibition: 80%
[5]
  inhibition: 80%
[6]
  inhibition: 90%
CDK9/Cyclin K
  IC50: 13 nM
[7]
  inhibition: 50%
[8]
  inhibition: 50%
[9]
  IC50: 1.5 nM
CDK6/cyclin D1
  IC50: 6.6 nM
[10]
  inhibition: 85%
[11]
  inhibition: 90%
[12]
  inhibition: 90%
[13]
  IC50: 16000 nM
MDA-MB-231
  IC50: 1500 nM
CDK2/Cyclin A2 [14]
  IC50: 1.5 nM
[15]
  IC50: 20000 nM
CDK2/Cyclin A2 [16]
  IC50: 20 nM
[17]
  inhibition: 90%
[18]
  inhibition: 90%
[19]
  IC50: 2000 nM
[20]
  IC50: 1600 nM
U-266
  IC50: 1800 nM
[21]
  inhibition: 60%
SK-UT-1
  IC50: 1400 nM
HOS-TE85
  IC50: 3000 nM
CDK3/Cyclin E
  IC50: 38 nM
CDK2/Cyclin A1
  IC50: 1.8 nM
